Measured values published in PubChem BioAssay.
Activity calls are given as the source filed them.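 Rule for the calls, unless noted: active = viability at or under a set limit in both replicates, limit being median viability minus 3 SD (cut at about 48% in these data, passing the limit was not always enough); inconclusive = at or under the limit in just one replicate; inactive = at or above the limit in both replicates.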

Assays:
[1] = Her2 expression decrease, cell viability multiplex – SKBR3 breast tumor cells, AlphaScreen, ATP viability, primary screen (AID 461;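 active = Her2 level under about 52% in both replicate screens, with viability over 70% of control, limit read from the data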;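 for Her2 level: lower value means less Her2 protein in the cells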;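 for viability: percent of carrier control wells set as 100% viability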); details: SKBR3 Her2 protein level, 18-24 h, measured here: SKBR3 viability, ATP luminescence, at 10 µM
[2] = target: Receptor tyrosine-protein kinase erbB-2 (Homo sapiens) (UniProt P04626); test: as above; details: 18-24 h, at 10 µM, stronger effect = lower value
[3] = reduced viability of SK-BR-3 breast cancer cells – cell-based, 24 h, human, pilot screen (AID 572;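 active = viability at or below 10% of carrier control in both of two separate runs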;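 note: compound exposure lasted between 18 and 24 h rather than exactly 24 h; 100% = carrier-treated control wells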); details: SK-BR-3 viability, CellTiter-Glo luminescence, at 10 µM, stronger effect = lower value
[4] = HUVEC growth inhibition – cell-based, human, primary screen (AID 575;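 active = viability at or below 30% in both replicate assays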;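 note: 100% = median of untreated cell wells with 0.1% DMSO on each plate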); details: HUVEC proliferation, CellTiter-Glo luminescence, 72 h; at 10 µM; stronger effect = lower value
Method in brief: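 Timing: 72 h treatment at 37 °C; material: HUVEC primary cells; technique: CellTiter-Glo luminescence measuring cellular ATP; controls: vehicle and MePR control wells; measure: percent of median DMSO-control luminescence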

[5] = H69AR cell proliferation blockers – human, duplicate replicates, primary screen (AID 580); details: H69AR lung tumor cells viability, ATP luminescence, 72 h; at 10 µM; stronger effect = lower value;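 note: 100% = mean luminescence of untreated wells and 0% = no signal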
[6] = MRP1 drug-resistance reversers in H69AR cells – cell-based, doxorubicin co-treatment, pilot screen (AID 601;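 active = viability loss from added drug above about 55%, and viability with drug at most 40%, in both replicates, limit read from the data, passing the limit was not always enough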); details: CellTiter-Glo, 72 h, at 10 µM; for differential viability (reversal): stronger effect = higher value
[7] = yeast transport mutant growth inhibition pilot in 384-well plates, post-Golgi transport modulator project (AID 636; in the data active = inhibition above about 31%); details: absorbance 615 nm, about 18 h, stronger effect = higher value
[8] = growth suppression of yeast trafficking mutant, preliminary HTS, modulators of trafficking downstream of Golgi apparatus project, 1536-format plate, OD 615 nm (AID 637; in the data active = inhibition above about 30%); details: yeast transport mutant growth, absorbance 615 nm, 18 h; stronger effect = higher value
[9] = H69AR cells + 2 uM doxorubicin, measured here: viability with 2 uM doxorubicin, stronger effect = lower value
[10] = H69AR cells, compound alone cytotoxicity

Chain of Receptor tyrosine-protein kinase erbB-2 (Homo sapiens) (P04626 whole entry, looked up): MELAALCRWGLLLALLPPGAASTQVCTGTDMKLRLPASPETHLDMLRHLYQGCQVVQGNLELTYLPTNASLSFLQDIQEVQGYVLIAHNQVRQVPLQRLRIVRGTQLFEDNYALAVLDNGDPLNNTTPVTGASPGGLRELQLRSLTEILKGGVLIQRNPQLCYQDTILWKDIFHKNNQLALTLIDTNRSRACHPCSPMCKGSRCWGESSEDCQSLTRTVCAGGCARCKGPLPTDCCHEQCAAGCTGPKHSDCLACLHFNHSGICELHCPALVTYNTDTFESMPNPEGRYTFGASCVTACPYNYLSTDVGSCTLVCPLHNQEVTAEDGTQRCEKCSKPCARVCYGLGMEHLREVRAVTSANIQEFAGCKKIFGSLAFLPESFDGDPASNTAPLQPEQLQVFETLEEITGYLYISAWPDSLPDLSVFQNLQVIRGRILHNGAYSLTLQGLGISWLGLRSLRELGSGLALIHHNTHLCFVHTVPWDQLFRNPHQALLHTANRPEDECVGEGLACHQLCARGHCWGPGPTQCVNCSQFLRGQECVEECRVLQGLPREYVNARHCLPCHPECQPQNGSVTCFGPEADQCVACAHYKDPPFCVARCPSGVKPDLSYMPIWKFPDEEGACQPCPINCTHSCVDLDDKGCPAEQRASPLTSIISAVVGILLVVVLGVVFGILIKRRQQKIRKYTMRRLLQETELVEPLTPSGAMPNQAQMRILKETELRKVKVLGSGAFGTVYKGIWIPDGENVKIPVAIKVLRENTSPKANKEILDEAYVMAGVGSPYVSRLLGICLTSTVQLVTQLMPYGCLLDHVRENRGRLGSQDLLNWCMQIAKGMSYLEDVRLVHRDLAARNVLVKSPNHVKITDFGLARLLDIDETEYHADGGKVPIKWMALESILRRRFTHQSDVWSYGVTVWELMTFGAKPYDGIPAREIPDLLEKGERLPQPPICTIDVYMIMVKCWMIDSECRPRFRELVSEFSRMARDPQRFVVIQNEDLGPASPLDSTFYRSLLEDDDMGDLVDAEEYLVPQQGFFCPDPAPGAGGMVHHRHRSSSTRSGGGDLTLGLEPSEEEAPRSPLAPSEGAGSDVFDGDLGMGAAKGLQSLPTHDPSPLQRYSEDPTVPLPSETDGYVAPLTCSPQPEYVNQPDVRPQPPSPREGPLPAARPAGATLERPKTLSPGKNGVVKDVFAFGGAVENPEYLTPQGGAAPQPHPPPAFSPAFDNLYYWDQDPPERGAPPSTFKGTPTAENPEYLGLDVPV

Row | SMILES | viability [1] [%] | Her2 level [2] | viability [3] | viability [4] | viability [5] | differential viability (reversal) ([6]; H69AR cells + 2 uM doxorubicin) | viability [6, 9] [%] | viability [6, 10] [%] | inhibition [7] | inhibition [8]
1 | COc1ccc(OCCOC(=O)c2cccs2)cc1 | 97.5 | 92% (inactive) | 97.5% (inactive) | 111% (inactive) | 109% (inactive) | 19% (inactive) | 89.5 | 109 | -6.22% (inactive) | 5.24% (inactive)
2 | CCOc1ccc(S(=O)(=O)n2nc(C)cc2C)c2ccccc12 | 83.5 | 89.5% (inactive) | 83.5% (inactive) | 71.2% (inactive) | 79.7% (inactive) | 2.17% (inactive) | 77.6 | 79.7 | -1.03% (inactive) | 2% (inactive)
3 | O=C(Cn1nnc2ccccc2c1=O)NC1CCCc2ccccc21 (stereo not given) | 77 | 97.5% (inactive) | 77% (inactive) | 101% (inactive) | 103% (inactive) | 7.25% (inactive) | 95.4 | 103 | -2.67% (inactive) | 4.68% (inactive)
4 | Cc1noc(C)c1S(=O)(=O)Nc1c(C)n(C)n(-c2ccccc2)c1=O | 108 | 99% (inactive) | 108% (inactive) | 104% (inactive) | 98.4% (inactive) | 8.05% (inactive) | 90.3 | 98.4 | -5.13% (inactive) | -1.11% (inactive)
5 | CCOC(=O)CNC(=O)CSc1ncnc2c1cnn2-c1ccccc1 | 87.5 | 94% (inactive) | 87.5% (inactive) | 97.4% (inactive) | 102% (inactive) | 6.58% (inactive) | 95.1 | 102 | -4% (inactive) | -2.26% (inactive)
6 | COc1ccc(-c2c(C(F)(F)F)oc3c(CN4CCN(C)CC4)c(O)ccc3c2=O)cc1 | 84.5 | 108% (inactive) | 84.5% (inactive) | 87.9% (inactive) | 102% (inactive) | -1.1% (inactive) | 103 | 102 | -2.67% (inactive) | -6.03% (inactive)
7 | Cc1ccc(C(=O)N2CCCC(c3nc4c(nnn4Cc4ccccc4)c(=O)[nH]3)C2)cc1 (stereo not given) | 80.5 | 105% (inactive) | 80.5% (inactive) | 110% (inactive) | 83.4% (inactive) | 24.5% (inactive) | 58.9 | 83.4 | -3.08% (inactive) | 7.33% (inactive)
8 | Cc1ccc(-c2cn3nc(C)c(C)nc3n2)cc1 | 106 | 94% (inactive) | 106% (inactive) | 75.4% (inactive) | 85.5% (inactive) | 4% (inactive) | 81.5 | 85.5 | -4.93% (inactive) | 0% (inactive)
9 | CCCC(=O)Nc1ccccc1-c1nnn(CC(=O)Nc2ccc(OCC)cc2)n1 | 108 | 87% (inactive) | 108% (inactive) | 62% (inactive) | 89.1% (inactive) | -8.82% (inactive) | 97.9 | 89.1 | 1.82% (inactive) | -4.75% (inactive)
10 | CCOC(=O)C(CC)Sc1nc2c(c(=O)[nH]c(=O)n2C)n1C/C=C(/C)Cl (stereo not given) | 97.5 | 83% (inactive) | 97.5% (inactive) | 89.9% (inactive) | 84.9% (inactive) | 20.7% (inactive) | 64.2 | 84.9 | -6.27% (inactive) | 3.93% (inactive)
11 | O=c1[nH]c(SCc2ccccc2Cl)nc2c1CCCC2 | 100 | 75.5% (inactive) | 100% (inactive) | 65.4% (inactive) | 89.5% (inactive) | -3.21% (inactive) | 92.7 | 89.5 | -5.13% (inactive) | 0.17% (inactive)
12 | O=C(Nn1cnnc1)c1cc2c(s1)CCCC2 | 100 | 95.5% (inactive) | 100% (inactive) | 80% (inactive) | 102% (inactive) | -2.61% (inactive) | 104 | 102 | -3.42% (inactive) | -4% (inactive)
13 | CCOC(=O)C(C)On1c(SC(C)C(=O)OCC)nc2ccccc2c1=O (stereo not given) | 131 | 102% (inactive) | 131% (inactive) | 93.4% (inactive) | 82.1% (inactive) | -19.7% (inactive) | 102 | 82.1 | -3.68% (inactive) | -6.61% (inactive)
14 | O=C(Nc1cccc(C(=O)N2CCOCC2)c1)c1cccnc1 | 99.5 | 118% (inactive) | 99.5% (inactive) | 91% (inactive) | 91.2% (inactive) | -9.23% (inactive) | 100 | 91.2 | -6.18% (inactive) | -3.11% (inactive)
15 | CCOP(=O)(c1ccc(N(C)C)cc1)C(O)c1ccccc1OC (stereo not given) | 86 | 98.5% (inactive) | 86% (inactive) | 115% (inactive) | 98.7% (inactive) | 3.56% (inactive) | 95.1 | 98.7 | -1.07% (inactive) | -3.65% (inactive)
16 | CC1=C(C#N)C(c2ccoc2)C(C(=O)OCc2ccccc2)=C(N)S1 (stereo not given) | 100 | 88% (inactive) | 100% (inactive) | 99.5% (inactive) | 91.6% (inactive) | -0.82% (inactive) | 92.4 | 91.6 | -3.95% (inactive) | 0% (inactive)

Row | SMILES | viability [1] [%] | Her2 level [2] | viability [3] | viability [4] | viability [5] | differential viability (reversal) ([6]; H69AR cells + 2 uM doxorubicin) | viability [6, 9] [%] | viability [6, 10] [%] | inhibition [7] | inhibition [8]
17 | O=C(CCSc1ccccc1)N1CCN(C(=O)c2ccco2)CC1 | 99 | 99.5% (inactive) | 99% (inactive) | 93.1% (inactive) | 95.1% (inactive) | 11% (inactive) | 84.1 | 95.1 | -0.79% (inactive) | -0.32% (inactive)
18 | O=C(c1ccccc1)c1ccc2nc[nH]c2c1 | 96.5 | 89.5% (inactive) | 96.5% (inactive) | 75.4% (inactive) | 102% (inactive) | -15.3% (inactive) | 117 | 102 | 0.26% (inactive) | 3.06% (inactive)
19 | CN(C)c1nc(Oc2ccc(=O)n(C)n2)nc(N2CCOCC2)n1 | 94 | 98.5% (inactive) | 94% (inactive) | 95.7% (inactive) | 92.9% (inactive) | 1.74% (inactive) | 91.2 | 92.9 | -4.93% (inactive) | 1.64% (inactive)
20 | CCCCN(c1ccccc1)S(=O)(=O)c1ccc2c(c1)CCN2C(=O)CCC(=O)O | 116 | 100% (inactive) | 116% (inactive) | 93.8% (inactive) | 91.9% (inactive) | 1.98% (inactive) | 90 | 91.9 | -1.58% (inactive) | -6.73% (inactive)
21 | CC(=O)Nc1cccc(OCC(O)Cn2cnc3ccccc32)c1 (stereo not given) | 128 | 110% (inactive) | 128% (inactive) | 90% (inactive) | 97.9% (inactive) | 5.28% (inactive) | 92.7 | 97.9 | -0.14% (inactive) | 7.14% (inactive)
22 | Cc1ccc(O)c(NC(=O)COc2cc(C)ccc2C)c1 | 93.5 | 89.5% (inactive) | 93.5% (inactive) | 77.7% (inactive) | 89.4% (inactive) | 5.4% (inactive) | 84 | 89.4 | -1.97% (inactive) | -10.3% (inactive)
23 | CC(C)(C)OC(=O)N1CCCC1C(=O)N1CCc2ccccc21 (stereo not given) | 95.5 | 86% (inactive) | 95.5% (inactive) | 94.9% (inactive) | 84.9% (inactive) | -4.58% (inactive) | 89.4 | 84.9 | 1.17% (inactive) | -3.81% (inactive)
24 | Cc1ccccc1OCCN1C(=O)NC2(CCc3ccccc32)C1=O (stereo not given) | 94.5 | 83.5% (inactive) | 94.5% (inactive) | 92.9% (inactive) | 82.7% (inactive) | 0.01% (inactive) | 82.7 | 82.7 | -6.62% (inactive) | 0% (inactive)
25 | CS(=O)(=O)c1ccc2nc(NC(=O)C3C4C=CC(C4)C3C(=O)O)sc2c1 (stereo not given) | 96 | 154% (inactive) | 96% (inactive) | 101% (inactive) | 104% (inactive) | 13.3% (inactive) | 90.3 | 104 | -2.5% (inactive) | -12.8% (inactive)
26 | CCCCn1nnnc1SCC(=O)N1CCN(C(=O)c2ccco2)CC1 | 116 | 100% (inactive) | 116% (inactive) | 111% (inactive) | 93.6% (inactive) | 7.26% (inactive) | 86.3 | 93.6 | -6.71% (inactive) | 1.75% (inactive)
27 | CCOC(=O)c1sc2ncn(/N=C/N(C)C)c(=O)c2c1C | 98 | 97.5% (inactive) | 98% (inactive) | 114% (inactive) | 100% (inactive) | 5.85% (inactive) | 94.1 | 100 | -6.13% (inactive) | 4.68% (inactive)
28 | Cc1c(C(=O)OC(C)C)[nH]c2c1C(=O)CCC2 | 96.5 | 104% (inactive) | 96.5% (inactive) | 102% (inactive) | 106% (inactive) | 12.9% (inactive) | 93 | 106 | 0.39% (inactive) | -6.29% (inactive)
29 | COc1ccccc1NC(=O)CSC1CC(=O)N(c2ccc3c(c2)OCO3)C1=O (stereo not given) | 98 | 82.5% (inactive) | 98% (inactive) | 96.5% (inactive) | 99.4% (inactive) | 0.975% (inactive) | 98.4 | 99.4 | -4.53% (inactive) | 0.16% (inactive)
30 | Cc1ccc(CCNC(=O)C2CCN(S(=O)(=O)c3c(C)nn(C)c3C)CC2)cc1 | 103 | 115% (inactive) | 103% (inactive) | 114% (inactive) | 89% (inactive) | -7.15% (inactive) | 96.1 | 89 | -1.92% (inactive) | -2% (inactive)
31 | COc1ccc(C(=O)NCCCCCC(=O)O)cc1OC | 125 | 99% (inactive) | 125% (inactive) | 90.5% (inactive) | 92.2% (inactive) | -8.78% (inactive) | 101 | 92.2 | -7.24% (inactive) | -3.33% (inactive)
32 | CN1C(=O)C(CC(=O)N2CCN(C(c3ccccc3)c3ccccc3)CC2)N(C)C1=O (stereo not given) | 90.5 | 83% (inactive) | 90.5% (inactive) | 89.1% (inactive) | 81.9% (inactive) | -14% (inactive) | 95.9 | 81.9 | 0.26% (inactive) | -3.67% (inactive)
